Where two headings read alike, the source gives them in different places.
Columns and labels:
[1] = test system: mouse colonic crypt cultures (WT); test: Total GLP-1 release from primary colonic crypt cultures, WT mice; type: cell-based; settings: 1 μM ligand, 2 h, relative to basal (vehicle)
Procedure, shortened: (§1)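 Colonic crypts from male C57BL/6 littermates were collagenase-digested and seeded on Matrigel. […] Next day, cells were exposed to ligands for 2 h at 37 °C, in triplicate, in standard solution with 0.1% fatty-acid-free BSA and 10 mM glucose. Synthetic ligands were in DMSO; ALA was BSA-complexed at 6:1 molar. Total GLP-1 was measured by electrochemiluminescent immunoassay, expressed as fold over vehicle basal.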

[2] = biological target: T1, human GPR40 (Homo sapiens, UniProt O14842); type: binding
[3] = test system: mouse colonic crypt cultures GPR40 (−/−); test: Total GLP-1 release from primary colonic crypt cultures, Gpr40 KO mice; type: cell-based; settings: 1 μM ligand, 2 h, relative to basal (vehicle)
Procedure, shortened: as §1

[4] = test system: plasma GLP-1; test: Plasma total GLP-1 after oral gavage in fasted mice; type: in vivo, mouse; settings: 30 mg/kg oral, 30 min, overnight fasted mice; vehicle about 5 pmol/L
[5] = biological target: T1, human GPR40; test: IP turnover assay in transiently transfected COS-7 cells; type: cell-based; settings: for Emax: COS-7, read-out: IP3 (in vitro) Emax
[6] = PK experiments; settings: mouse, in vivo, po, 30 mg/kg
[7] = test system: plasma GIP; test: Plasma GIP after oral gavage in fasted mice; type: in vivo, mouse; settings: 30 mg/kg oral, 30 min, overnight fasted mice
[8] = biological target: T1, human GPR40; test: cAMP accumulation assay in transiently transfected COS-7 cells; type: cell-based; settings: for Stimulation of cAMP accumulation (in words): COS-7 transfected with GPR40
[9] = biological target: T1, human GPR40; type: binding; remark: listed apart in the source
[10] = phase-II studies, cited from earlier work

T1 sequence (O14842 whole entry): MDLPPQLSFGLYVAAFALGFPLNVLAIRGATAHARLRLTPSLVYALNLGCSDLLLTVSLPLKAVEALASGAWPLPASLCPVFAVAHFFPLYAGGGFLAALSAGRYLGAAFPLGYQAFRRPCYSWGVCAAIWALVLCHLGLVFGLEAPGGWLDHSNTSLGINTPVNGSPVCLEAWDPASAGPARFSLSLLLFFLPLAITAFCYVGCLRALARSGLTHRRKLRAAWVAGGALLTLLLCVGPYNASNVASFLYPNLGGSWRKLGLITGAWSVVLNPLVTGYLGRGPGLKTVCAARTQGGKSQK

SMILES | tGLP-1 (ex vivo) release, WT [1] | Binding (in vitro) [3H]L358: positive or negative competitive binding [2] | IC50 [2] | tGLP-1 (ex vivo) release, GPR40 (−/−) [3] | Plasma GLP-1, median of all experiments [4] | EC50 [5] | Emax [5] | Cmax [6] | Plasma GIP, median of all experiments ([7]; vehicle 53 pmol/L) | Stimulation of cAMP accumulation (in words) [8] | cAMP potency, fold lower than the potency for IP-accumulation ([8]; cAMP EC50 versus IP EC50) | Binding (in vitro) [3H]AM-1638: positive or negative competitive binding [9] | IC50 [9] | EC50 [8] | Significance of plasma GIP increase (in words) [7] | Effect on HbA1c ([10]; without signs of hypoglycemia) | Effect on plasma GLP-1 [10]
COc1ccc(F)c(-c2ccc(COc3cccc([C@@H](CC(=O)O)C4CC4)c3)cc2C2=CCCC2(C)C)c1 [AM-1638] | 3.0 ± 0.54 fold change | (neg) | 0.026 µM | 1.1 ± 0.07 fold change | 29 pmol/L | 0.0251 µM | 170 ± 14% | 11 µM | 383 pmol/L | stimulated cAMP accumulation robustly | 7 fold | (pos) | 0.029 µM |  |  |  | 
CC(C)c1noc(C2CCN(c3ncnc(Nc4ccc(S(C)(=O)=O)cc4F)c3[N+](=O)[O-])CC2)n1 [AR231453] | 4.7 ± 0.3 fold change |  |  |  |  |  |  |  |  |  |  |  |  |  |  |  | 
CC/C=C\C/C=C\C/C=C\C/C=C\C/C=C\C/C=C\CCC(=O)O [DHA, docosahexaenoic acid] |  |  |  |  |  | 12 µM | 56 ± 6% |  |  | not able to stimulate cAMP accumulation meaningfully |  |  |  | > 1000 µM |  |  | 
Cc1cc(OCCCS(C)(=O)=O)cc(C)c1-c1cccc(COc2ccc3c(c2)OC[C@H]3CC(=O)O)c1 [TAK-875, fasiglifam] | 1.5 ± 0.08 fold change | (pos) |  | 1.1 ± 0.12 fold change | 10.8 pmol/L |  | 98 ± 4% | 2 µM |  | no or very limited stimulation of cAMP production |  | (neg) |  |  | only increased plasma GIP significantly in one of the three experiments | decreased HbA1c as efficiently as sulfonylurea | no effect
